# Laboratory results published in paper PMC3932306 (Journal of natural products, 2013).
# Experiments:
# [1] = system: Plasmodium falciparum falcipain proteases; settings: cited from earlier work
# cathepsin L [2] = target: T1, cathepsin L (Homo sapiens, UniProt P07711); assay: Cathepsin L inhibition assay; assay type: biochemical; settings: for Selectivity Index: IC50 of assayed protease / IC50 cathepsin L
# How it was run: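 Recombinant human cathepsin L (3.0 ng/mL) with 20 µM Z-Phe-Arg-AMC in 50 mM sodium acetate, 100 mM NaCl, 1.0 mM EDTA, 4 mM DTT, pH 5.5, at 25 °C. Fluorescence read at 365/450 nm. Dose-response was […], 3-fold, 333–0.46 nM, in triplicate, with immediate mixing or 30 min enzyme–inhibitor preincubation. Data were scaled to E-64-c/DMSO controls and fitted to a four-parameter logistic model for IC50. Selectivity index = IC50 of the assayed protease / IC50 of cathepsin L for each condition.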
# human cathepsin H = human cathepsin H (Homo sapiens, UniProt P09668); assay: Selectivity: cathepsin H inhibition; assay type: biochemical; settings: at the highest assay concentrations
# Chain of human cathepsin H (P09668 116-335 limits assumed, other chains not shown): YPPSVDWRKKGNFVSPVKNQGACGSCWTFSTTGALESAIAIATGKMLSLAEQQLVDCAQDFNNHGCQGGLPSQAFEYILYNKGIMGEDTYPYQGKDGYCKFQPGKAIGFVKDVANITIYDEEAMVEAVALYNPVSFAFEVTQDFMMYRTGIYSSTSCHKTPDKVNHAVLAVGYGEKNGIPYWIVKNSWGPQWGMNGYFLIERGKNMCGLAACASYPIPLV
# How it was run: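 Human cathepsin H (50 ng/mL) in 50 mM potassium phosphate, 3 mM cysteine, 1 mM EDTA, pH 6.4, with 200 µM Arg-AMC substrate. Dose-response ran with 0 min and 30 min enzyme–inhibitor preincubation, otherwise as for the cathepsin L assay, in technical triplicate.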
# murine cathepsin L = settings: cited from earlier work
# cathepsin L [3] = target: T1, cathepsin L; assay: Reversibility: preincubation-dilution experiment; assay type: biochemical; settings: preincubation-dilution and activity-probe experiments
# How it was run: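 Preincubation-dilution test: cathepsin L at 100-fold final assay concentration was incubated 30 min with a concentrated test compound in 2 µL. The mix was then diluted 100-fold into assay buffer containing 10 µM Z-FR-AMC, 200 µL final. AMC release was monitored continuously in kinetic mode for 2 h. Activity was compared against a vehicle control.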
# cathepsin L [4] = target: T1, cathepsin L; assay: Active-site directed probe; assay type: binding; settings: 30 min preincubation; enzyme 100 nM
# How it was run: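 Test compound in a 6-point, 3-fold serial dilution (10% DMSO) was preincubated 30 min at room temperature with recombinant human cathepsin L in 100 mM sodium acetate, 1.0 mM EDTA, 4 mM DTT, pH 5.5. CLIK-148 and DMSO served as controls. Biotinylated epoxide probe DCG-04 (10 µM stock) was added for 30 min at room temperature. Samples were denatured at 70 °C for 5 min, run on 12% Bis-Tris SDS-PAGE and blotted to nitrocellulose. Detection used avidin/biotinylated HRP with chemiluminescence.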
# T1 sequence (P07711 114-333): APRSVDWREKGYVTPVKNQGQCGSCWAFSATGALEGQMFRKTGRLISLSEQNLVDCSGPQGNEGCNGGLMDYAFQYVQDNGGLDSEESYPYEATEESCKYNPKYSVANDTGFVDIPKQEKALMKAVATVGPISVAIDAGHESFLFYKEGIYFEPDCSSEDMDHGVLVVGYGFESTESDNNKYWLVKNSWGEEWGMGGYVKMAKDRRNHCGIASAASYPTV
compound,measurement,setting,value
"CC[C@H](C)[C@@H](C(=O)O[C@@H](CC(C)C)C(=O)N[C@@H](CC(C)C)C(=O)N[C@@H](C)/C=C/C(=O)N1C(=O)C=C(OC)[C@@H]1C)N(C)C [compound 1, gallinamide A]",mode of inhibition of falcipain proteases,[1]; based on kinetic model fitting,"covalent, irreversible inhibitor"
same,inhibition of P. falciparum falcipain proteases (in words),[1],potent inhibition
same,Selectivity Index,cathepsin L [2]; 0 min,1
same,Selectivity Index,cathepsin L [2]; 30 min,1
same,inhibition at 3 µg/mL,cathepsin L [2]; read-out: inhibition of cathepsin L,97 to 99%
same,activity against cathepsin H (in words),human cathepsin H,inactive
same,inhibition of murine cathepsin L (in words),murine cathepsin L,moderate inhibition
same,mode of inhibition,cathepsin L [3],irreversible
same,concentration giving complete loss of DCG-04 probe labeling,cathepsin L [4],333 nM
same,concentration giving decreased DCG-04 probe labeling,cathepsin L [4],111 nM
